Assay results taken from publication PMC6694902 (Journal of Taibah University Medical Sciences, 2017).
Several values for one entry are separate records, joined by “and”; a condition that tells them apart may be missing. Identical values can stand only once.

What was measured:
[1] = tested on: Klebsiella pneumoniae (MTCC 109); conditions: reported earlier by the authors ref 6; cited from earlier work
Escherichia coli (res) [2] = assay: Agar well diffusion, zone of inhibition; type: cell-based; conditions: mean ± S.D., n = 6; resistant to norfloxacin, ofloxacin, ampicillin, cefixime, nitrofurantoin
In short: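 Clinical isolate from a faecal sample (Bhubaneswar hospital). Nutrient agar plates were seeded with a 1.5 × 10^6 CFU/mL suspension matched to McFarland 0.5. Test compound was loaded into the agar wells from a DMF stock (1 mg/mL). Plates were incubated at 37 °C for 18–24 h and the inhibition zone was read. Amoxicillin and ampicillin were the reference antibiotics.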

Cryptococcus neoformans [3] = assay: Agar well diffusion, zone of inhibition; type: cell-based; conditions: mean ± S.D., n = 6
In short: (§1)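 Agar well diffusion on Sabouraud dextrose agar. C. albicans MTCC 3017 came from IMTECH; C. neoformans was an Utkal University strain. Plates were seeded with 1.5 × 10^6 CFU/mL suspensions (McFarland 0.5). Test compounds were dissolved in DMF (1 mg/mL stock) and loaded into wells, with fluconazole as reference. Incubation was 37 °C for 18–24 h, and zones were measured.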

[4] = DPPH radical scavenging assay; type: biochemical; conditions: mean ± S.D., n = 3; for IC50 (DPPH radical scavenging): graphically determined
In short: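 DPPH scavenging, a modified method, was read as absorbance at 517 nm for test compounds at several concentrations. BHT served as standard, and DPPH in methanol served as control. Percent inhibition was calculated from control and sample absorbances, and IC50 was obtained graphically. Data were analysed by one-way ANOVA with Dunnett's post hoc test.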

[5] = tested on: Staphylococcus aureus (res); assay: Minimum inhibitory concentration; type: cell-based; conditions: 31.25–500 µg/mL tested, 37 °C, 18–24 h
In short: (§2)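 MIC was determined in nutrient agar wells seeded with bacteria (McFarland 0.5, 1.5 × 10^6 CFU/mL). E. coli (res) and S. aureus (res) were clinical isolates; K. pneumoniae was MTCC 109. DMF stocks at 1 mg/mL were diluted two-fold to five levels (31.25–500 µg/mL) in wells, with amoxicillin and ampicillin as references. Plates were incubated at 37 °C for 18–24 h.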

Cryptococcus neoformans [6] = assay: Minimum inhibitory concentration; type: cell-based; conditions: 31.25–500 µg/mL tested, 37 °C, 18–24 h
In short: (§3)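 MIC was determined in agar wells on Sabouraud dextrose agar seeded with the fungal strain (McFarland 0.5, 1.5 × 10^6 CFU/mL). DMF stocks at 1 mg/mL were diluted two-fold to five levels (31.25–500 µg/mL) and loaded into wells, with fluconazole as reference. After 18–24 h at 37 °C, the lowest inhibitory concentration was taken as the MIC.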

[7] = tested on: Klebsiella pneumoniae (MTCC 109); assay: Minimum inhibitory concentration; type: cell-based; conditions: 31.25–500 µg/mL tested, 37 °C, 18–24 h
In short: as §2

[8] = tested on: Klebsiella pneumoniae (MTCC 109); assay: Agar well diffusion, zone of inhibition; type: cell-based; conditions: mean ± S.D., n = 6
In short: (§4)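 Agar well diffusion on nutrient agar. K. pneumoniae MTCC 109 came from IMTECH; S. aureus (res) was an Utkal University isolate. Plates were seeded with 1.5 × 10^6 CFU/mL suspensions (McFarland 0.5). Test compounds were dissolved in DMF (1 mg/mL stock) and placed in wells, with amoxicillin and ampicillin as references. Plates were kept at 37 °C for 18–24 h, then zones were read.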

Escherichia coli (res) [9] = assay: Minimum inhibitory concentration; type: cell-based; conditions: 31.25–500 µg/mL tested, 37 °C, 18–24 h
In short: as §2

[10] = tested on: Staphylococcus aureus (res); assay: Agar well diffusion, zone of inhibition; type: cell-based; conditions: mean ± S.D., n = 6; resistant to norfloxacin, ofloxacin, ampicillin, cefotaxime
In short: as §4

[11] = tested on: Candida albicans (MTCC 3017); assay: Agar well diffusion, zone of inhibition; type: cell-based; conditions: mean ± S.D., n = 6
In short: as §1

[12] = tested on: Candida albicans (MTCC 3017); assay: Minimum inhibitory concentration; type: cell-based; conditions: 31.25–500 µg/mL tested, 37 °C, 18–24 h
In short: as §3

| Molecule | antibacterial activity against K. pneumoniae [1] | zone of inhibition, E. coli (res) (Escherichia coli (res) [2]) | zone of inhibition, C. neoformans (Cryptococcus neoformans [3]) | % Inhibition (DPPH) ([4]; Conc. 10 μg/mL) | % Inhibition (DPPH) ([4]; Conc. 30 μg/mL) | % Inhibition (DPPH) ([4]; Conc. 50 μg/mL) | % Inhibition (DPPH) ([4]; Conc. 70 μg/mL) | IC50 (DPPH radical scavenging) [4] | Minimum inhibitory concentration (MIC), S. aureus (res) [5] | Minimum inhibitory concentration (MIC), C. neoformans (Cryptococcus neoformans [6]) | Minimum inhibitory concentration (MIC), K. pneumoniae [7] | zone of inhibition, K. pneumoniae [8] | Minimum inhibitory concentration (MIC), E. coli (res) (Escherichia coli (res) [9]) | zone of inhibition, S. aureus (res) [10] | zone of inhibition, C. albicans [11] | Minimum inhibitory concentration (MIC), C. albicans [12] |
| --- | --- | --- | --- | --- | --- | --- | --- | --- | --- | --- | --- | --- | --- | --- | --- | --- |
| COc1ccc(/N=C/c2cc(/N=N/c3cccc([N+](=O)[O-])c3)ccc2[O][Co][O]c2ccc(/N=N/c3cccc([N+](=O)[O-])c3)cc2/C=N/c2ccc(OC)cc2)cc1 [5a(Co Lig2), bis[2-{(E)-(4-methoxyphenylimino)methyl}-4-{(E)-(3-nitrophenyl)diazenylphenoxy}cobalt]] | significant antibacterial activity | – | – | – | – | – | – | – | – | – | – | – | – | – | – | – |
| Cc1cc(N=Nc2ccc([O][Cu][O]c3ccc(N=Nc4ccc(Br)c(C)c4)cc3C=Nc3nc(-c4ccc(Cl)cc4)cs3)c(C=Nc3nc(-c4ccc(Cl)cc4)cs3)c2)ccc1Br [Compound 6e, Bis[4-{(4-bromo-3-methylphenyl)diazenyl}-2-{(4-(4-chlorophenyl)thiazol-2-ylimino)methyl}phenoxy] copper,] | – | 14.83 ± 2.56 mm | 10.5 ± 1.52 mm | 31.24 ± 0.06% | 41.31 ± 0.02% | 51.77 ± 0.08% | 79.89 ± 0.04% | 46 ± 0.98 µg/mL | 62.5 µg/mL | 250 µg/mL | 31.25 µg/mL | 15.83 ± 2.23 mm | 62.5 µg/mL | 14.5 ± 1.52 mm | 11.17 ± 6.21 mm | 250 µg/mL |
| Bis[{4-((4-bromo-3-methylphenyl)diazenyl)-2-((4-phenylthiazol-2-limino)methyl)phenoxy}] cobalt [Compound 6a] | – | 16.67 ± 2.34 mm and 16.67 ± 2.34^∗ mm | 13.67 ± 2.94 mm | 29.72 ± 0.07% | 43.32 ± 0.11% | 63.44 ± 0.07 % | 83.02 ± 0.06% | 36 ± 0.56 µg/mL | 31.25 µg/mL | 125 µg/mL | 31.25 µg/mL | 16.17 ± 1.94 mm and 16.17 ± 1.94^∗ mm | 31.25 µg/mL | 20.83 ± 1.84 mm and 20.83 ± 1.84^∗ mm | 12.83 ± 2.23 mm | 31.25 µg/mL |
